Activity calls are given as the source filed them.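 How the source made its calls, unless noted: active means potentiation averaged over duplicate wells exceeding buffer-only control mean by more than 3 SD; inactive means the rest.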

The source of these data is PubChem BioAssay.

Experiment [1] is described as follows: nonspecific flux increase, KCNQ1-free cells – parental CHO cells, counter-screen for KCNQ1 potentiator project (AID 493006;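 active means duplicate-averaged activation above buffer control mean plus 5 SD of those controls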). Conditions: parental CHO-K1 cells, FluxOR thallium flux, at 10 µM; active compounds read high. In short, it runs like this: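 Benchmarks – buffer and R-L3 controls · Assay system – untransfected host CHO-K1 cells with FluxOR thallium dye · Measure – fluorescence change ratio scaled 0% buffer, 100% R-L3 · Technique – kinetic thallium-flux fluorescence · Timing – overnight 37 °C plating, 90 min RT dye, 20 min compound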
(Counterscreens check selectivity or assay interference.)

Experiment [2] concerns the target Potassium voltage-gated channel subfamily KQT member 1 (Homo sapiens) (UniProt P51787). Put plainly: enhancement of KCNQ1 channel thallium flux – FluxOR thallium flux, CHO cells, duplicates, confirmation (AID 493007).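 On outcome: cells depolarized by a potassium plus thallium sulfate stimulus after compound.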 Conditions: KCNQ1 cell line, FluxOR thallium flux fluorescence, at 10 µM; active compounds read high, % of reference activator effect, buffer zero. An outline of the steps:
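Material: CHO cells stably expressing the KCNQ1 potassium channel / Times: dye 90 min then compound 20 min, both at room temperature / Detection: kinetic thallium influx fluorescence with FluxOR dye, 10 s baseline, 110 s post-stimulus / Benchmarks: buffer-only wells as 0% and R-L3 activator as 100% / Replicates: each compound tested in duplicate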

The target of experiment [3] is Potassium voltage-gated channel subfamily KQT member 2 (Rattus norvegicus) (UniProt O88943). Put plainly: KCNQ2 thallium flux enhancement – KCNQ2-CHO-K1 cells, selectivity assay for KCNQ1 potentiator project (AID 493009;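 active means mean duplicate potentiation above the buffer control mean plus 5 SD of buffer wells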;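 further: assay conditions were tuned for KCNQ1 rather than KCNQ2 modulators; signal is max minus min fluorescence divided by baseline after thallium stimulus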). Conditions: FluxOR thallium flux fluorescence, at 10 µM; active compounds read high, scaled: buffer 0, activator control 100.
In experiment [4] the target is Potassium voltage-gated channel subfamily KQT member 1 (Homo sapiens) (UniProt P51787). Description: KCNQ1 activators by electrophysiology – IonWorks patch clamp, KCNQ1-CHO cells, orthogonal assay for KCNQ1 potentiator project, confirmation (AID 493184;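 active means current rise at least 3 SD above the untreated control mean in each of two repeat wells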). Conditions: automated patch clamp current, at 10 µM; active compounds read high. In short, it runs like this: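 Probe or stimulus: depolarizing pulse to +40 mV from -90 mV; Material: CHO cells carrying KCNQ1; Compound: one dose, 10 µM final; Signal: automated voltage clamp, amphotericin B perforated patch; Read-out basis: percent current increase versus pre-compound level; Buffer or medium: pH 7.4 external bath; Replication: duplicates.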
For orientation: Patch clamp records ionic current or voltage across a cell membrane.

Experiment [5] deals with Potassium voltage-gated channel subfamily E member 1 (Homo sapiens) + Potassium voltage-gated channel subfamily KQT member 1 (Homo sapiens) (UniProt P15382+P51787). Put plainly: KCNQ1-E1 channel activation – thallium flux, CHO-K1 KCNQ1/E1 cells, selectivity assay for KCNQ1 potentiator project, confirmation (AID 493186;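 active means mean duplicate activation above the buffer control mean plus 5 SD of those controls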). Conditions: FluxOR thallium flux, at 10 µM; active compounds read high. In short, it runs like this:
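system = KCNQ1/E1-expressing stable CHO-K1 cell line | doses = single compound concentration per well | times = dye 90 min, compound 20 min, room temperature | measured by = FluxOR Tl+ flux fluorescence, kinetic read | evaluation = fluorescence rise relative to baseline, as percent of R-L3 response above buffer | controls = buffer and R-L3 | replicates = duplicate wells per compound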

Potassium voltage-gated channel subfamily KQT member 1 (Homo sapiens), sequence (P51787 whole entry, looked up): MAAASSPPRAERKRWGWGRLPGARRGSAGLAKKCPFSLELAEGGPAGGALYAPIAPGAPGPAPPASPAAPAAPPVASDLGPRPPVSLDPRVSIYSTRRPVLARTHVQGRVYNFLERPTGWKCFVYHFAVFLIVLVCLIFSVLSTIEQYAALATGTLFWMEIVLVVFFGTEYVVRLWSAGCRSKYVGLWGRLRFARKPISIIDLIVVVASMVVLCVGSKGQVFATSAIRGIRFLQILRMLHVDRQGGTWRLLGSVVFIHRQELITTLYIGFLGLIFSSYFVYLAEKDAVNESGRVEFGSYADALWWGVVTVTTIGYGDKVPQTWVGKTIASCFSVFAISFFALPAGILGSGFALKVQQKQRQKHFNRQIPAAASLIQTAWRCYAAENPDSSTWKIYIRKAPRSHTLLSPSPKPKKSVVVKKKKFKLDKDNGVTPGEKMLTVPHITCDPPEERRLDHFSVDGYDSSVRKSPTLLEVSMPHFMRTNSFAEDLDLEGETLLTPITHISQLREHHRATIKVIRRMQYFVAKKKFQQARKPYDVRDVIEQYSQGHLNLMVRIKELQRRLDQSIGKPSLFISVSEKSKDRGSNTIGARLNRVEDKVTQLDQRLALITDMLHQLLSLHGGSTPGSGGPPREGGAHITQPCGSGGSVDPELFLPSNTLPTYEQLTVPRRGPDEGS
Potassium voltage-gated channel subfamily KQT member 2 (Rattus norvegicus), sequence (O88943 whole entry, looked up): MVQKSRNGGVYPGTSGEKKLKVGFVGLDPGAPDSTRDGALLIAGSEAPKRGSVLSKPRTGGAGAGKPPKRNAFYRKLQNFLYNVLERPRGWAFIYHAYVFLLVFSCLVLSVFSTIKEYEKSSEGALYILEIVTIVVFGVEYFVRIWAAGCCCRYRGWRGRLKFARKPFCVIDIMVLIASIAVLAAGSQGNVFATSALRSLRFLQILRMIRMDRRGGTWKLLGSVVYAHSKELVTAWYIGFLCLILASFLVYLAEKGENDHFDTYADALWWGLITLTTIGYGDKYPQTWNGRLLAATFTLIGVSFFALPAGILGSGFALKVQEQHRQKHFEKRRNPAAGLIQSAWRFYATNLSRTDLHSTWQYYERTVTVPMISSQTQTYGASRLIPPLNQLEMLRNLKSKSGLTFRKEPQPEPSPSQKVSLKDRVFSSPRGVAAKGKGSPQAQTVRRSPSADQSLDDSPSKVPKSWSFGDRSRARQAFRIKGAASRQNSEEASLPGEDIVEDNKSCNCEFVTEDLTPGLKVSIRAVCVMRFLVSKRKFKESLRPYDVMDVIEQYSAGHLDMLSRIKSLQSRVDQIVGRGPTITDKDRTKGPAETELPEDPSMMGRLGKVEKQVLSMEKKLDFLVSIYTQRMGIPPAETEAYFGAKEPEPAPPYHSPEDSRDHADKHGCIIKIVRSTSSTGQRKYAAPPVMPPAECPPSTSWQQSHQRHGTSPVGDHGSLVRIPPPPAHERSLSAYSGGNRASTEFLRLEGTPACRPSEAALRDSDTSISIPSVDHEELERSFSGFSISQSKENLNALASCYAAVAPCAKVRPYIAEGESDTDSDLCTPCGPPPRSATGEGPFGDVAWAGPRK
Potassium voltage-gated channel subfamily E member 1 (Homo sapiens) + Potassium voltage-gated channel subfamily KQT member 1 (Homo sapiens), sequence (P51787 whole entry, looked up): as the sequence (P51787 whole entry, looked up) above

As for `Nc1nnc(SCC(=O)N2CCN(c3ccccc3)CC2)n1-c1ccccc1`, the result in experiment [1], in experiment [2], in experiment [3], in experiment [4] and in experiment [5] was inactive.
`Oc1c(Br)cc(Br)cc1CNc1cccc2cccnc12`: the outcome in experiment [1], in experiment [3], in experiment [4] and in experiment [5] was inactive. For the same compound, the potentiation in experiment [2] was 28.5% (active).
As for `Cc1cccc(Cn2c(O)c(N=NC(=S)Nc3ccccc3F)c3ccccc32)c1`, the result in experiment [1], in experiment [4] and in experiment [5] was inactive. Also, the figures for the potentiation in experiment [2] and in experiment [3] were 22.5% (active) and 148% (active), respectively.
Turning to `C=CCNC(=S)Nc1nc2c(cc1C(=O)OCC)CCCC2`, the outcome in experiment [1], in experiment [3], in experiment [4] and in experiment [5] was inactive. Besides, the potentiation in experiment [2] is 39% (active).
Take `CC(=O)C[C@H]1c2cc(C(F)(F)F)ccc2S(=O)(=O)N1Cc1ccccc1`: the outcome in experiment [1], in experiment [3], in experiment [4] and in experiment [5] was inactive. Besides, the potentiation in experiment [2] was 65.5% (active).
As to `COc1cc(/C=N/Nc2nc(N3CCCC3)nc(N3CCCC3)n2)ccc1OCc1ccccc1F`, the result in experiment [1], in experiment [2], in experiment [3], in experiment [4] and in experiment [5] was inactive.
Regarding `COC(=O)N/N=C/c1cc(C)n(-c2ccc(F)cc2)c1C`, the outcome in experiment [1], in experiment [2], in experiment [3], in experiment [4] and in experiment [5] was inactive.
Consider `COc1c(Br)cc(/C=N/n2c(-c3ccccc3)n[nH]c2=S)c(O)c1Br`, for which the result in experiment [1], in experiment [2], in experiment [3], in experiment [4] and in experiment [5] was inactive.
As for `Cn1c(O)c(N=NC(=S)Nc2ccccc2F)c2cc(S(=O)(=O)N3CCOCC3)ccc21`, the outcome in experiment [1], in experiment [2], in experiment [3], in experiment [4] and in experiment [5] was inactive.
`O=C(Nc1ccccc1Br)c1ccccc1-c1ccccc1`: the outcome in experiment [1], in experiment [3], in experiment [4] and in experiment [5] was inactive. The potentiation in experiment [2] is 29.5% (active).
Take `O=c1c2cc(F)ccc2[nH]c(=S)n1Cc1ccc(F)cc1`: the result in experiment [1], in experiment [2], in experiment [3], in experiment [4] and in experiment [5] was inactive.
`CCCSc1ncnc2c1oc1ccccc12`: the outcome in experiment [1], in experiment [2], in experiment [3], in experiment [4] and in experiment [5] was inactive.
Regarding `CCc1cc(C(=O)N2CCN(c3ccccn3)CC2)sc1C`, the result in experiment [1], in experiment [2], in experiment [3], in experiment [4] and in experiment [5] was inactive.
As for `CC1CCCCN1CCCNC(=O)Cn1ncc2c([nH]c3ccccc32)c1=O` (stereo not given), the result in experiment [1], in experiment [2], in experiment [3], in experiment [4] and in experiment [5] was inactive.
Turning to `O=C(NNC(=S)NC(=O)c1ccc(Br)cc1)c1cccc([N+](=O)[O-])c1`, the outcome in experiment [1], in experiment [2], in experiment [3], in experiment [4] and in experiment [5] was inactive.
Take `CC(Sc1cccc[n+]1[O-])c1ccccc1` (stereo not given): the outcome in experiment [1], in experiment [2], in experiment [3], in experiment [4] and in experiment [5] was inactive.
With `Nc1nc(CCl)nc(Nc2ccc3ccccc3c2)n1`, the result in experiment [1], in experiment [2], in experiment [3], in experiment [4] and in experiment [5] was inactive.
For `CS(=O)(=O)c1ccc(Cl)c(NC(=O)c2cc(S(=O)(=O)N3CCOCC3)ccc2N2CCCC2)c1`, the result in experiment [1], in experiment [2], in experiment [3], in experiment [4] and in experiment [5] was inactive.
Turning to `Cc1cccc(C(=O)O/N=C(\N)c2cccc([N+](=O)[O-])c2)c1`, the result in experiment [1], in experiment [2], in experiment [3], in experiment [4] and in experiment [5] was inactive.
Consider `Oc1ccc(Br)cc1C=Nc1ccc(Cl)cc1`, for which the outcome in experiment [1], in experiment [2], in experiment [3], in experiment [4] and in experiment [5] was inactive.
On to `CC1CN(C(=S)NC(=O)c2ccco2)CC(C)O1` (stereo not given), for which the outcome in experiment [1], in experiment [2], in experiment [3], in experiment [4] and in experiment [5] was inactive.
In the case of `Cc1nc(NC(=S)NC(=O)c2ccccc2)sc1C`, the outcome in experiment [1], in experiment [2], in experiment [3], in experiment [4] and in experiment [5] was inactive.
Turning to `CCCCc1ccc(-c2csc(/C(C#N)=C/c3ccco3)n2)cc1`, the outcome in experiment [1], in experiment [3], in experiment [4] and in experiment [5] was inactive. In addition, the potentiation in experiment [2] was 132% (active).
For the compound `COc1ccccc1NC(=O)CC1C(=O)NCCN1C(=O)Nc1ccc(Cl)c(Cl)c1` (stereo not given), the outcome in experiment [1], in experiment [4] and in experiment [5] was inactive. The potentiation was 37.5% (active) in experiment [2] and 157% (active) in experiment [3].
Regarding `CCCn1c(SCC(=O)Nc2ccccc2C(=O)OC)nc2c1c(=O)n(C)c(=O)n2C`, the result in experiment [1], in experiment [3], in experiment [4] and in experiment [5] was inactive. In experiment [2], the potentiation is 120% (active).
Regarding `COc1ccc(C(=O)NNC(=S)NC(=O)c2cc(-c3ccccc3)nc3ccccc23)cc1`, the outcome in experiment [1], in experiment [2], in experiment [3], in experiment [4] and in experiment [5] was inactive.
For the compound `COc1ccc(C2c3ccc4ccccc4c3Oc3ncn(CCN4CCOCC4)c(=N)c32)cc1OC` (stereo not given), the result in experiment [1], in experiment [2], in experiment [3], in experiment [4] and in experiment [5] was inactive.
On to `COc1ccc(-c2nonc2NC(=O)c2oc3ccccc3c2C)cc1OC`, for which the outcome in experiment [1], in experiment [2], in experiment [3], in experiment [4] and in experiment [5] was inactive.
For the compound `COc1ccc(OC)c(NC(=S)N2CCC(C(O)(c3ccccc3)c3ccccc3)CC2)c1`, the outcome in experiment [1], in experiment [4] and in experiment [5] was inactive. Besides, the potentiation in experiment [2] is 43% (active); in experiment [3], 174% (active).
In the case of `CS(=O)(=O)N1CCc2cc(-c3csc(NC(=O)C(c4ccccc4)c4ccccc4)n3)ccc21`, the result in experiment [1], in experiment [2], in experiment [3], in experiment [4] and in experiment [5] was inactive.
